Data on one compound can be found in ChEMBL document CHEMBL2040715, “Discovery of a Potent HIV Integrase Inhibitor that Leads to a Prodrug with Significant anti-HIV Activity” (ACS Med Chem Lett, 2011).

In series [1] the target is Human immunodeficiency virus type 1 integrase (Human immunodeficiency virus 1) (UniProt Q7ZJM1). Briefly: (§1) Inhibition of HIV1 integrase-mediated strand transfer.
In series [2] the target is Human immunodeficiency virus type 1 integrase (Human immunodeficiency virus 1, UniProt Q7ZJM1). The description is as §1.
Chain of Human immunodeficiency virus type 1 integrase (Q7ZJM1 whole entry): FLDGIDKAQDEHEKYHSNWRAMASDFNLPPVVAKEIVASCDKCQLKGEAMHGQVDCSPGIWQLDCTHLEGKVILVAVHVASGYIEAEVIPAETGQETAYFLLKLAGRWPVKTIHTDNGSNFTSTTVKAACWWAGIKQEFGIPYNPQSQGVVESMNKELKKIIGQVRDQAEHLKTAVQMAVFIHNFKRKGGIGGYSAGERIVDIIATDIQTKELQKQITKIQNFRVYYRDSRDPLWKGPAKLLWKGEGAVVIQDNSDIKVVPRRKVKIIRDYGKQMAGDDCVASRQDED
The subject of series [3] is Human immunodeficiency virus 1. The series can be described thus: Antiviral activity against HIV1 infected in MAGI cells by beta-galactosidase reporter gene assay. In kind it is functional, organism-based. Particulars: Human immunodeficiency virus 1, MAGI; call rule not given here. In short, it runs like this:
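HIV-1 infection of MAGI cells, with raltegravir as the MOI-sensitive positive control validating each run. EC50 and EC90 were determined.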
For orientation: A reporter such as luciferase makes a cellular process visible.

For the next series, the target named is Cytochrome P450 3A4 (Homo sapiens, UniProt P08684). Briefly: Activation of CYP3A4 in human liver microsomes incubated for 3 mins prior to NAPDH-addition measured after 30 mins by RP-HPLC analysis. In kind it is ADME, Microsome. Particulars: 0.5 h. A general note: Liver microsomes are vesicles of endoplasmic reticulum, rich in cytochrome P450 enzymes.
Chain of Cytochrome P450 3A4 (P08684 whole entry): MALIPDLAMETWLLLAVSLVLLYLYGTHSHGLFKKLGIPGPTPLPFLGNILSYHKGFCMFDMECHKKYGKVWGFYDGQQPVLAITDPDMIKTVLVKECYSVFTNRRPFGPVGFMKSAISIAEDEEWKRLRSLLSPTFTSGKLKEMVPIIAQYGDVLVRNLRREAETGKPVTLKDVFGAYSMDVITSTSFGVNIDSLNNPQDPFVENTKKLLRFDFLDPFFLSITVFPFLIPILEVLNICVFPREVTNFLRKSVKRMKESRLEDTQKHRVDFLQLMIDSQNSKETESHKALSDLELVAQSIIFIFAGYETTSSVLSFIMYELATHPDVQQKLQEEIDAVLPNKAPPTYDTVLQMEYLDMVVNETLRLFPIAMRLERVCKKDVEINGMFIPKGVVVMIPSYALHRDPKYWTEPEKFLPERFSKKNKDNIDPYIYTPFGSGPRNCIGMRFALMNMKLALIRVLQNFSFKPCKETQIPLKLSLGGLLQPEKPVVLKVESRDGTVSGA
The next series has as its target T1, Cytochrome P450 2C8 (Homo sapiens, UniProt P10632).
T1 sequence (P10632 whole entry): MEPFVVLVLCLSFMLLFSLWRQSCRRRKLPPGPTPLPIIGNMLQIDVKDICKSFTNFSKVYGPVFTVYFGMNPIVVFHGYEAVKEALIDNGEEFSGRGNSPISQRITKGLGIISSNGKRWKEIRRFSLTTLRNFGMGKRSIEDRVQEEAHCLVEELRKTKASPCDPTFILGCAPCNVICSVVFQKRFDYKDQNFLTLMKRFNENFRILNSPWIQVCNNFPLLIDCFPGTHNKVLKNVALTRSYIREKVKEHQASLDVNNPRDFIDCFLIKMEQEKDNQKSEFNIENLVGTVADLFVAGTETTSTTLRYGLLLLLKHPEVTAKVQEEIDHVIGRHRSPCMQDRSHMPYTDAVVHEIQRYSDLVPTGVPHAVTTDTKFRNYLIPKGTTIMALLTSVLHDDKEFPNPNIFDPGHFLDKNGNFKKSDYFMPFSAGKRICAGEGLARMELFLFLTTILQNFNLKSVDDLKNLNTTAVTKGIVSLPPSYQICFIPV
The series can be described thus: Activation of CYP2C8 in human liver microsomes incubated for 3 mins prior to NAPDH-addition measured after 30 mins by RP-HPLC analysis. Type of series: ADME, Microsome. Particulars: 0.5 h.

Series [4] addresses T2, UDP-glucuronosyltransferase 1A1 (Homo sapiens, UniProt P22309).
T2 sequence (P22309 whole entry): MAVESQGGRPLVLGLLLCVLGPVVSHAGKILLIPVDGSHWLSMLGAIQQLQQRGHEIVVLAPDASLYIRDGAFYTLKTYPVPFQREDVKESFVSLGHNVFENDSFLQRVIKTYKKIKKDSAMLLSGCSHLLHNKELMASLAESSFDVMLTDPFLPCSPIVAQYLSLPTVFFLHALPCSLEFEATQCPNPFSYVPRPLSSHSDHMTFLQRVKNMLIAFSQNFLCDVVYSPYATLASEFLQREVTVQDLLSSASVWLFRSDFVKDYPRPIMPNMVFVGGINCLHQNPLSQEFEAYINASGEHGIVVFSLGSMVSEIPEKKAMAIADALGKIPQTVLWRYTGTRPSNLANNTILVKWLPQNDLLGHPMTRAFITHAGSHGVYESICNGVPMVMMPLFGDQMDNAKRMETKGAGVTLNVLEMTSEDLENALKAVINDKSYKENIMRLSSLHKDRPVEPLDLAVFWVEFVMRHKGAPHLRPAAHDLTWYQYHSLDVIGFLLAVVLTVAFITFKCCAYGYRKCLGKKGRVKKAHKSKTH
Briefly: Activity at UGT1A1 in human liver microsomes at 50 uM incubated for 3 mins prior to NADPH-addition measured up to 120 mins by HPLC/UV analysis. In kind it is ADME, Microsome.

Series [5] concerns the target T3, UDP-glucuronosyltransferase 1A6 (Homo sapiens, UniProt P19224).
T3 sequence (P19224 whole entry): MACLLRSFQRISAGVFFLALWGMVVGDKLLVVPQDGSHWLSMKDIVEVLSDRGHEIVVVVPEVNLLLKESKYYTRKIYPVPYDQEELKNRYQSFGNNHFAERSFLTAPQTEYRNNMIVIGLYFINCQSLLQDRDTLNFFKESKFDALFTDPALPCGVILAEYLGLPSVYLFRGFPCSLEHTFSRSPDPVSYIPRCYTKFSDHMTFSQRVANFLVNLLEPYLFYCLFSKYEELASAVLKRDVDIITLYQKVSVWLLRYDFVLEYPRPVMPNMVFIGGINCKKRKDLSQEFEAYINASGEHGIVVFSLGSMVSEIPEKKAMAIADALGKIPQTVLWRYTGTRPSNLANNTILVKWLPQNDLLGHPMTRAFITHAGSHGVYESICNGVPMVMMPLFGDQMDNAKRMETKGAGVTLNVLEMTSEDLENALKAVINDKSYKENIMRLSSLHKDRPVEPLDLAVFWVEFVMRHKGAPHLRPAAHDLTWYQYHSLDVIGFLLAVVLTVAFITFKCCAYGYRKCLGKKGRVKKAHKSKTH
Briefly: Activity at UGT1A6 in human liver microsomes at 50 uM incubated for 3 mins prior to NADPH-addition measured up to 120 mins by HPLC/UV analysis. In kind it is ADME, Microsome.

In series [6] the target is T4, UDP-glucuronosyltransferase 1A9 (Homo sapiens, UniProt O60656).
T4 sequence (O60656 whole entry): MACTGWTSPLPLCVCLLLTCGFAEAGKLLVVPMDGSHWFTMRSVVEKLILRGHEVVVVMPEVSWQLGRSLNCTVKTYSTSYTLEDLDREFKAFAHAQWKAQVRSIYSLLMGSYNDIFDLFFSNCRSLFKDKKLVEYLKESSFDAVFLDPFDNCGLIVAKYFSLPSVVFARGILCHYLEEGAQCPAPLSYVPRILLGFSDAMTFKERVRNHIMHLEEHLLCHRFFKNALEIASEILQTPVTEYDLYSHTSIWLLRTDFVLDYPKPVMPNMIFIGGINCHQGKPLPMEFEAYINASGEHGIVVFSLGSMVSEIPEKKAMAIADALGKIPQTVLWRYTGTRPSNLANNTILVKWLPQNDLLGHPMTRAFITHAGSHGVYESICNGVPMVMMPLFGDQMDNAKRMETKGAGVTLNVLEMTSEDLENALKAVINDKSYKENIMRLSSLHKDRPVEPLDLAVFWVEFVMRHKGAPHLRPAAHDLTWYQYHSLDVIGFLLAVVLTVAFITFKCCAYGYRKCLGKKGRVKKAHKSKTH
Briefly: Activity at UGT1A9 in human liver microsomes at 50 uM incubated for 3 mins prior to NADPH-addition measured up to 120 mins by HPLC/UV analysis. Type of series: ADME, Microsome.

Each structure is given as a SMILES string.

Chain of Human immunodeficiency virus type 1 integrase (Human immunodeficiency virus 1) (Q7ZJM1 as listed by the source): as the sequence (Q7ZJM1 whole entry) above

Broadly, the IC90 is the concentration at which the effect reaches the 90% level. A word on the IC50: it is the point on the concentration scale where inhibition reaches its midpoint. The term EC50 denotes the midpoint of the concentration-response curve. High values mean a need for much substance, low ones an effect from little substance. The compound `O=C(O)/C(O)=C/C(=O)c1cc(Cc2ccc(F)cc2F)cn(Cc2ccccc2F)c1=O` gave an IC90 in series [1] of 97 nM. In series [2], this compound came in with an IC50 of 6 nM. Also, a half-maximal response in series [3] (EC50) required 500 nM. Also, the Activity result (on Cytochrome P450 3A4; on Cytochrome P450 2C8; in series [4]; in series [5]; in series [6]) was “Not Active” each time.
